Test results reported in publication PMC2947842 (Bioorganic & medicinal chemistry, 2010).
Positions of bridges follow the written chain, without caps; N, C: chain ends. Non-standard residues stand in square brackets, D forms with d. Residues, ends and D or L forms follow the SMILES beside them.

Test system: B16/F1 melanoma cells
Test: Clonogenic cytotoxicity
Format: cell-based, murine
Conditions: 0.1 μM peptide, 3 h incubation at 37 °C, colonies after 6 days
Summary of the method: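 B16/F1 cells seeded at 200 cells/well and exposed for 3 h at 37 °C in culture medium to 0.1 μM test peptide, comparator peptides, or medium alone. Washed twice with PBS and regrown in medium for 6 days. Fixed in methanol:glacial acetic acid (3:1), hematoxylin-stained, and scored by microscope; colonies over 50 cells counted as survivors. Survival normalized to untreated (100%). Unpaired Student t-test, p<0.05.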

CC(C)[C@H](NC(=O)[C@@H]1CCCN1C(=O)[C@H](CCCNC(=N)N)NC(=O)[C@H](CS)NC(=O)[C@H](Cc1c[nH]c2ccccc12)NC(=O)[C@H](CCCNC(=N)N)NC(=O)[C@@H](Cc1ccccc1)NC(=O)[C@H](Cc1c[nH]cn1)NC(=O)[C@H](CCC(=O)O)NC(=O)[C@H](CS)NC(=O)[C@H](CS)NC(=O)[C@H](CCCNC(=N)N)NC(=O)[C@@H]1CC(=O)N[C@@H](CCCNC(=N)N)C(=O)NCC(=O)N[C@@H](CC(=O)O)C(=O)N[C@H](Cc2ccc(O)cc2)C(=O)N1)C(N)=O [RGD-Arg-(Arg^11)CCMSH] (RGD[dY]DRCCEH[dF]RWCRPV-NH2; lactam N-5; C-terminus assumed)
Decrease in clonogenic survival in comparison with the untreated group: 62%

[Cys^3,4,10, D-Phe^7, Arg^11]α-MSH3-13 [(Arg^11)CCMSH]
Decrease in clonogenic survival in comparison with the untreated group: 11%
